Experimental findings from article PMC7113852 (Antiviral Research, 2018) are described below.

Data set [1] deals with EV1. Briefly: microbe, parasite or virus in culture. Conditions: for EC50: read-out: EC50 other. In kind it is cell-based, Echovirus 1.
The test system of data set [2] is EV1. Nature of the data set: microbe, parasite or virus in culture. In kind it is cell-based, Echovirus 1.
Data set [3] in a line: in vitro. The following applies: human.
In data set [4] the test system is RVFV (rRVFVΔNSs::Katushka). Nature of the data set: microbe, parasite or virus in culture. In kind it is cell-based, Rift Valley fever virus.
The nature of data set [5]: in vitro. The following applies: human. The source holds these as a separate data set.
The subject of the next data set is HIV-1. Nature of the data set: HIV-1 infection of TZM-bl cells, firefly luciferase under HIV-1 LTR promoter. In kind it is cell-based, Human immunodeficiency virus 1. The following applies: for SI (minimal selectivity index, CC50/EC50) / primary screen hit against HIV-1 / validation of anti-HIV-1 hit: HIV-1, TZM-bl cells; for validation of anti-HIV-1 hit: validation experiment; for EC50: Human immunodeficiency virus 1, TZM-bl, read-out: EC50 other.

For data set [6], the system named is ZIKV FB-GWUH-2016 strain. Nature of the data set: ZIKV titer from compound-treated RPE cells, plaque assay on Vero-E6 cells. In kind it is cell-based, Zika virus. The following applies: ZIKV, RPE cells; for antiviral activity in repeat experiments: repeated CTG, CTxG and virus titration. An outline of the steps:
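Medium for ZIKV infection: DMEM-F12 with 2% FBS, 2 mM L-glutamine, 0.25% sodium bicarbonate and 50 U/ml PenStrep, applied after 24 h growth of ~4 × 10^4 RPE cells/well. Test compound added in seven three-fold dilutions from 30 μM; infection at MOI 1. Media harvested at cytopathic effect (typically 24–72 hpi), serially diluted in PBS, plaque-titrated on Vero-E6 (PFU/ml). EC50 from variable-slope non-linear regression or Hill fit.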

Data set [7] concerns ZIKV FB-GWUH-2016 strain. Nature of the data set: Viability and death of ZIKV-infected RPE cells. In kind it is cell-based, Zika virus. Conditions: for SI (minimal selectivity index, CC50/EC50): ZIKV, RPE cells; for EC50: Zika virus, RPE.
Data set [8] in a line: in vitro. Conditions: human. This is another data set of the same source.
Data set [9] deals with CHIKV-2SG-NanoLuc. Briefly: microbe, parasite or virus in culture. The class given is cell-based, Chikungunya virus. Conditions: for SI (minimal selectivity index, CC50/EC50): CHIKV, RPE cells; for EC50: Chikungunya virus, RPE.
Data set [10] relates to RRV-2SG-NanoLuc. Briefly: microbe, parasite or virus in culture. The class given is cell-based, Ross River virus.
Data set [11] concerns CHIKV-2SG-NanoLuc. Nature of the data set: microbe, parasite or virus in culture. In kind it is cell-based, Chikungunya virus. Conditions: for EC50: Chikungunya virus, RPE, read-out: EC50 other.
Data set [12] has as its system RRV-2SG-NanoLuc. Nature of the data set: microbe, parasite or virus in culture. The class given is cell-based, Ross River virus. The source holds these as a separate data set.
The test system of data set [13] is FLUAV (influenza A/WSN/33(H1N1) virus). Briefly: microbe, parasite or virus in culture. In kind it is cell-based. Conditions: for EC50: Influenza A virus, H1N1|WSN, RPE.
The subject of data set [14] is HSV-1. Briefly: HSV-1 titer from compound-treated RPE cells, plaque assay on Vero-E6 cells. The class given is cell-based, Herpes simplex virus 1. The following applies: HSV-1, RPE cells; repeated CTG, CTxG and virus titration. The method in brief: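 RPE cells (~4 × 10^4/well) grown 24 h, then switched to DMEM-F12 with 0.2% BSA, 2 mM L-glutamine, 0.35% NaHCO3 and 1 μg/mL TPCK-trypsin. Three-fold dilutions of test compound (seven concentrations from 30 μM); HSV-1 infection at MOI 1. Supernatants collected at cytopathic effect (typically 24–72 hpi), serially diluted in PBS, plaqued on Vero-E6 under overlay, fixed; titers as PFU/ml.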

The subject of data set [15] is FLUAV (influenza A/WSN/33(H1N1) virus). Nature of the data set: microbe, parasite or virus in culture. In kind it is cell-based.
Data set [16] relates to HSV-1. Briefly: Viability and death of HSV-1-infected RPE cells. In kind it is cell-based, Herpes simplex virus 1.
Setting [17] is: Rift Valley fever virus, A549, read-out: EC50 other.

Like-named read-outs stand apart in the source and are kept apart here. Where only a bound is given, the exact number is not on record here.

Take `CN[C@H]1C(=O)N[C@@H]2Cc3ccc(cc3)Oc3cc4cc(c3O[C@@H]3O[C@H](C(=O)O)[C@@H](O)[C@H](O)[C@H]3NC(=O)CCCCCCCCC(C)C)Oc3ccc(cc3Cl)[C@@H](O)[C@@H]3NC(=O)[C@H](NC(=O)[C@@H]4NC(=O)[C@@H](NC2=O)c2cc(cc(O)c2Cl)Oc2cc1ccc2O)c1ccc(O)c(c1)-c1c(O[C@H]2O[C@H](CO)[C@@H](O)[C@H](O)[C@@H]2O)cc(O)cc1[C@@H](C(=O)NCCCN(C)C)NC3=O` [Dalbavancin]: in the data set on EV1 [1], the “antiviral activity in repeat experiments” value is given as “confirmed antiviral activity”, the “production of infectious virus particles” value was “lowered production of infectious virus particles” and the EC50 stood at 9.72 µM. Also, in the data set with EV1 [2] (read-out: EC50 CTG), the EC50 was determined as 3.23 µM. The EC50 in the data set with EV1 [2] (read-out: EC50 CTxG) was determined as 18.7 µM. Further, in the data set on RPE cells, the CC50 was over 30 µM and the cytotoxicity entry is “without detectable cytotoxicity”.

In turn, `CN[C@H](CC(C)C)C(=O)N[C@H]1C(=O)N[C@@H](CC(N)=O)C(=O)N[C@H]2C(=O)N[C@H]3C(=O)N[C@H](C(=O)N[C@H](C(=O)O)c4cc(O)cc(O)c4-c4cc3ccc4O)[C@H](O[C@H]3C[C@](C)(N)[C@@H](O)[C@H](C)O3)c3ccc(c(Cl)c3)Oc3cc2cc(c3O[C@@H]2O[C@H](CO)[C@@H](O)[C@H](O)[C@H]2O[C@H]2C[C@](C)(NCc3ccc(-c4ccc(Cl)cc4)cc3)[C@@H](O)[C@H](C)O2)Oc2ccc(cc2Cl)[C@H]1O` [Oritavancin] gave a CC50 in the data set “in vitro [3]” of 75.8 µM. For the same compound, the “screen hit against RVFV” value in data set [4] is reported as “identified”. Besides, in data set [4] (setting [17]), the EC50 is 4.49 µM.

Take `Nc1ncn([C@@H]2O[C@H](CO)[C@@H](O)[C@H]2O)c(=O)n1` [Azacitidine]: in “in vitro [3]”, the CC50 is over 100 µM. Further, in data set [4], the “SI (minimal selectivity index, CC50/EC50)” value was over 9 and the “screen hit against RVFV” value was “identified”. In addition, the EC50 in data set [4] (setting [17]) came to 11.4 µM.

For the compound `CO[C@H]1C[C@@H]2CC[C@@H](C)[C@@](O)(O2)C(=O)C(=O)N2CCCC[C@H]2C(=O)O[C@H]([C@H](C)C[C@@H]2CC[C@@H](O)[C@H](OC)C2)CC(=O)[C@H](C)/C=C(\C)[C@@H](O)[C@@H](OC)C(=O)[C@H](C)C[C@H](C)/C=C/C=C/C=C/1C` [Rapamycin], the CC50 in the data set “in vitro [5]” is over 30 µM. In addition, in the data set with HIV-1, the “SI (minimal selectivity index, CC50/EC50)” value is given as over 1; the “primary screen hit against HIV-1” value is on record as “anti-HIV-1 agents”; the “validation of anti-HIV-1 hit” value is reported as “confirmed”; the EC50 was found to be 18.9 µM.

In the case of `O=C1[C@H](CC[C@H](O)c2ccc(F)cc2)[C@@H](c2ccc(O)cc2)N1c1ccc(F)cc1` [Ezetimibe], in “in vitro [5]”, the CC50 was over 30 µM. Also, in the data set on HIV-1, the “SI (minimal selectivity index, CC50/EC50)” value is over 2; the “primary screen hit against HIV-1” value is “anti-HIV-1 agents”; the “validation of anti-HIV-1 hit” value is reported as “confirmed”; the 50% effective concentration (EC50) came out at 13.2 µM. In the data set with ZIKV FB-GWUH-2016 strain [6], the “production of infectious virus particles” value is reported as “lowered production of infectious virus particles” and the “antiviral activity in repeat experiments” value is listed as “confirmed antiviral activity”. The “SI (minimal selectivity index, CC50/EC50)” value in the data set with ZIKV FB-GWUH-2016 strain [7] is over 333. Also, in the data set with ZIKV FB-GWUH-2016 strain [7] (read-out: EC50 CTxG), the EC50 stood at 0.09 µM. Further, the “screen hit against RVFV” value in [4] is reported as “identified”. Further, the cytotoxicity result in the data set with RPE cells was “without detectable cytotoxicity”. The compound also displayed a CC50 in the data set “in vitro [8]” (CC50 CTG) of over 30 µM. Besides, the CC50 in “in vitro [8]” (CC50 CTxG) is over 30 µM.

For the compound `COc1c(C)c2c(c(O)c1C/C=C(\C)CCC(=O)O)C(=O)OC2` [Mycophenolic acid], the “SI (minimal selectivity index, CC50/EC50)” value in the data set on CHIKV-2SG-NanoLuc [9] is over 333; in the data set on RRV-2SG-NanoLuc [12], over 9. In addition, the EC50 in the data set on CHIKV-2SG-NanoLuc [9] (read-out: EC50 CTxG) is 0.08 µM; with RRV-2SG-NanoLuc [10] (Ross River virus, RPE, read-out: EC50 other), 0.86 µM; with CHIKV-2SG-NanoLuc [11], 0.09 µM; with RRV-2SG-NanoLuc [12] (Ross River virus, RPE, read-out: EC50 CTG), 3.19 µM. Moreover, the “antiviral activity in repeat experiments” value with RRV-2SG-NanoLuc [10] and in the data set on CHIKV-2SG-NanoLuc [11] was “confirmed antiviral activity” in each case. The CC50 in the data set “in vitro [8]” (CC50 CTG) and in “in vitro [8]” (CC50 CTxG) was over 30 µM throughout.

On to Bortezamib, for which, in the data set with A549 cells, the CC50 is over 100 µM. The “screen hit against RVFV” value in [4] was “identified”. Moreover, the EC50 in [4] (read-out: EC50 other) is under 0.39 µM.

Consider `Nc1ccn([C@@H]2O[C@H](CO)[C@@H](O)C2(F)F)c(=O)n1` [Gemcitabine], for which the “antiviral activity in repeat experiments” value (with EV1 [1]; with ZIKV FB-GWUH-2016 strain [6]; in the data set with HSV-1 [14]; in [15]) was “confirmed antiviral activity” in each case. Further, the EC50 in the data set on EV1 [1] (Enterovirus B) worked out at 6.96 µM; in the data set with EV1 [2] (Enterovirus B, RPE, read-out: EC50 CTxG), 0.08 µM; with ZIKV FB-GWUH-2016 strain [7] (read-out: EC50 CTG) it was 0.92 µM; in the data set on ZIKV FB-GWUH-2016 strain [7] (read-out: EC50 CTxG) it was 0.07 µM; in data set [13] (read-out: EC50 CTG), 0.25 µM; in data set [13] (read-out: EC50 CTxG), 1.02 µM. For the same compound, the EC50 in [15] (Influenza A virus, H1N1|WSN, read-out: EC50 other) stood at 0.89 µM; in the data set on HSV-1 [16] (Human alphaherpesvirus 1, RPE, read-out: EC50 CTG) it was 0.05 µM. Moreover, the “SI (minimal selectivity index, CC50/EC50)” value is over 4 in the data set with EV1 [2]; 23 with ZIKV FB-GWUH-2016 strain [7]; over 29 in [13]; over 500 with HSV-1 [16] (HSV-1, RPE cells). The values for the CC50 in the data set with RPE cells (human), in “in vitro [8]” (CC50 CTG) and in “in vitro [8]” (CC50 CTxG) were 21.8 µM, over 30 µM and over 30 µM, respectively.

As for `CCN(CC)CCCC(C)Nc1ccnc2cc(Cl)ccc12` (centres unmarked) [Chloroquine], the “SI (minimal selectivity index, CC50/EC50)” value in the data set on CHIKV-2SG-NanoLuc [9] is over 2; in the data set on ZIKV FB-GWUH-2016 strain [7], over 4. The EC50 with CHIKV-2SG-NanoLuc [9] (read-out: EC50 CTG) turned out to be 12.8 µM; in the data set on CHIKV-2SG-NanoLuc [9] (read-out: EC50 CTxG), 9.15 µM; in the data set with ZIKV FB-GWUH-2016 strain [7] (read-out: EC50 CTG) it was 7.25 µM; in the data set on CHIKV-2SG-NanoLuc [11], 16.8 µM. In addition, the “antiviral activity in repeat experiments” value in the data set with ZIKV FB-GWUH-2016 strain [6] and with CHIKV-2SG-NanoLuc [11] was “confirmed antiviral activity” in each case. Also, the CC50 in “in vitro [8]” (CC50 CTG) and in the data set “in vitro [8]” (CC50 CTxG) was over 30 µM in each case.

A word on the EC50: it is the midpoint of the concentration-response curve.
